Key:
Assay type in all cases: ADME, organism-based
Spleen = assay: Biodistribution in spleen of PSMA expressing human PC3 PIP and PSMA deficient human PC3 flu cells xenografted SCID mouse at 2 uCi, iv after 60 mins; conditions: in vivo, 1 h
[1] = Ratio of drug level in tumor to blood of human PSMA expressing PC3 PIP and PSMA deficient human PC3 flu cells xenografted SCID mouse at 2 uCi, iv after 5 hrs
Outline: (§1)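 Male SCID mice carried subcutaneous xenografts of PSMA+ PC-3 PIP cells behind the left shoulder and PSMA− PC-3 flu cells behind the right (1–5 × 10^6 cells in HBSS), used at a tumour diameter of 3–5 mm. Each mouse received 2 μCi of radioiodinated tracer via the tail vein. Tissues were harvested at each time point for %ID/g against a standard dilution of the dose, decay-corrected. Ratios are PIP tumour:organ.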

Stomach [2] = assay: Biodistribution in stomach of PSMA expressing human PC3 PIP and PSMA deficient human PC3 flu cells xenografted SCID mouse at 2 uCi, iv after 5 hrs; conditions: in vivo
Muscle tissue = assay: Biodistribution in muscle of PSMA expressing human PC3 PIP and PSMA deficient human PC3 flu cells xenografted SCID mouse at 2 uCi, iv after 30 mins; conditions: in vivo, 0.5 h
[3] = Ratio of drug level in tumor to kidney of human PSMA expressing PC3 PIP and PSMA deficient human PC3 flu cells xenografted SCID mouse at 2 uCi, iv after 30 mins; conditions: in vivo, 0.5 h
Outline: (§2)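 Male SCID mice carried subcutaneous PSMA+ PC-3 PIP (left shoulder) and PC-3 flu (right shoulder) xenografts, 1-5 × 10^6 cells in HBSS, and were used at 3-5 mm tumor diameter. Tail-vein injection of 2 µCi radioligand; four mice per time point, killed by cervical dislocation. %ID/g from a standard dilution of the dose, decay-corrected, mean ± SD; PIP tumor:organ ratios.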

Lung = assay: Biodistribution in lung of PSMA expressing human PC3 PIP and PSMA deficient human PC3 flu cells xenografted SCID mouse at 2 uCi, iv after 30 mins; conditions: in vivo, 0.5 h
[4] = Biodistribution in PC3 flu tumor of PSMA expressing human PC3 PIP and PSMA deficient human PC3 flu cells xenografted SCID mouse at 2 uCi, iv after 5 hrs; conditions: in vivo; outline: as §2
Heart [5] = assay: Biodistribution in heart of PSMA expressing human PC3 PIP and PSMA deficient human PC3 flu cells xenografted SCID mouse at 2 uCi, iv after 5 hrs; conditions: in vivo
Urinary bladder [6] = assay: Biodistribution in bladder of PSMA expressing human PC3 PIP and PSMA deficient human PC3 flu cells xenografted SCID mouse at 2 uCi, iv after 30 mins; conditions: in vivo, 0.5 h
Kidney [7] = assay: Biodistribution in kidney of PSMA expressing human PC3 PIP and PSMA deficient human PC3 flu cells xenografted SCID mouse at 2 uCi, iv after 5 hrs; conditions: in vivo
[8] = Ratio of drug level in tumor to pancreas of human PSMA expressing PC3 PIP and PSMA deficient human PC3 flu cells xenografted SCID mouse at 2 uCi, iv after 5 hrs; conditions: in vivo
Outline: (§3)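 Male SCID mice carried subcutaneous xenografts: PSMA+ PC-3 PIP behind the left shoulder and PSMA− PC-3 flu behind the right, 1–5 × 10^6 cells in HBSS. Mice were used at 3–5 mm tumor diameter. 2 μCi was given by tail vein, and 4 mice per time point were killed by cervical dislocation. %ID/g came from a standard dilution of the dose, decay-corrected. Ratio is PIP tumor %ID/g to organ %ID/g.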

Stomach [9] = assay: Biodistribution in stomach of PSMA expressing human PC3 PIP and PSMA deficient human PC3 flu cells xenografted SCID mouse at 2 uCi, iv after 30 mins; conditions: in vivo, 0.5 h
[10] = Ratio of drug level in tumor to pancreas of human PSMA expressing PC3 PIP and PSMA deficient human PC3 flu cells xenografted SCID mouse at 2 uCi, iv after 30 mins; conditions: in vivo, 0.5 h; outline: as §2
[11] = Ratio of drug level in tumor to blood of human PSMA expressing PC3 PIP and PSMA deficient human PC3 flu cells xenografted SCID mouse at 2 uCi, iv after 60 mins; outline: as §1
Urinary bladder [12] = assay: Biodistribution in bladder of PSMA expressing human PC3 PIP and PSMA deficient human PC3 flu cells xenografted SCID mouse at 2 uCi, iv after 2 hrs; conditions: in vivo
Heart [13] = assay: Biodistribution in heart of PSMA expressing human PC3 PIP and PSMA deficient human PC3 flu cells xenografted SCID mouse at 2 uCi, iv after 60 mins; conditions: in vivo, 1 h
[14] = Ratio of drug level in tumor to lung of human PSMA expressing PC3 PIP and PSMA deficient human PC3 flu cells xenografted SCID mouse at 2 uCi, iv after 2 hrs; conditions: in vivo; outline: as §2
[15] = Ratio of drug level in tumor to bladder of human PSMA expressing PC3 PIP and PSMA deficient human PC3 flu cells xenografted SCID mouse at 2 uCi, iv after 30 mins; conditions: in vivo, 0.5 h; outline: as §2
[16] = Biodistribution in large intestine of PSMA expressing human PC3 PIP and PSMA deficient human PC3 flu cells xenografted SCID mouse at 2 uCi, iv after 2 hrs; conditions: in vivo; outline: as §2
[17] = Ratio of drug level in tumor to liver of human PSMA expressing PC3 PIP and PSMA deficient human PC3 flu cells xenografted SCID mouse at 2 uCi, iv after 2 hrs; conditions: in vivo; outline: as §2
[18] = Biodistribution in PC3 PIP tumor of PSMA expressing human PC3 PIP and PSMA deficient human PC3 flu cells xenografted SCID mouse at 2 uCi, iv after 2 hrs; conditions: in vivo
Heart [19] = assay: Biodistribution in heart of PSMA expressing human PC3 PIP and PSMA deficient human PC3 flu cells xenografted SCID mouse at 2 uCi, iv after 30 mins; conditions: in vivo, 0.5 h
[20] = Ratio of drug level in tumor to lung of human PSMA expressing PC3 PIP and PSMA deficient human PC3 flu cells xenografted SCID mouse at 2 uCi, iv after 30 mins; conditions: in vivo, 0.5 h; outline: as §2
Kidney [21] = assay: Biodistribution in kidney of PSMA expressing human PC3 PIP and PSMA deficient human PC3 flu cells xenografted SCID mouse at 2 uCi, iv after 2 hrs; conditions: in vivo
Kidney [22] = assay: Biodistribution in kidney of PSMA expressing human PC3 PIP and PSMA deficient human PC3 flu cells xenografted SCID mouse at 2 uCi, iv after 60 mins; conditions: in vivo, 1 h
[23] = Ratio of drug level in tumor to lung of human PSMA expressing PC3 PIP and PSMA deficient human PC3 flu cells xenografted SCID mouse at 2 uCi, iv after 60 mins; conditions: in vivo, 1 h; outline: as §2
[24] = Ratio of drug level in tumor to pancreas of human PSMA expressing PC3 PIP and PSMA deficient human PC3 flu cells xenografted SCID mouse at 2 uCi, iv after 60 mins; conditions: in vivo, 1 h; outline: as §3
[25] = Ratio of drug level in tumor to lung of human PSMA expressing PC3 PIP and PSMA deficient human PC3 flu cells xenografted SCID mouse at 2 uCi, iv after 5 hrs; conditions: in vivo; outline: as §2
Pancreas = assay: Biodistribution in pancreas of PSMA expressing human PC3 PIP and PSMA deficient human PC3 flu cells xenografted SCID mouse at 2 uCi, iv after 30 mins; conditions: in vivo, 0.5 h

## O=C(O)CC[C@H](NC(=O)N[C@@H](CCCCNC(=O)c1ccc([18F])cc1)C(=O)O)C(=O)O
Spleen
  Drug uptake: 7.2 % ID/g
[1]
  Kp at 5 h: 117
Stomach [2]
  Drug uptake: 0.04 % ID/g
Muscle tissue
  Drug uptake: 2.4 % ID/g
[3]
  Ratio: 0.1
Lung
  Drug uptake: 1.7 % ID/g
[4]
  Drug uptake: 0.1 % ID/g
Heart [5]
  Drug uptake: 0.03 % ID/g
Urinary bladder [6]
  Drug uptake: 6.8 % ID/g
Kidney [7]
  Drug uptake: 14 % ID/g
[8]
  Ratio: 70
Stomach [9]
  Drug uptake: 0.8 % ID/g
[10]
  Ratio: 11
[11]
  Kp at 1 h: 9
Urinary bladder [12]
  Drug uptake: 11 % ID/g
Heart [13]
  Drug uptake: 0.2 % ID/g
[14]
  Ratio: 4
[15]
  Ratio: 1
[16]
  Drug uptake: 0.2 % ID/g
[17]
  Ratio: 0.3
[18]
  Drug uptake: 3.7 % ID/g
Heart [19]
  Drug uptake: 0.8 % ID/g
[20]
  Ratio: 5
Kidney [21]
  Drug uptake: 29 % ID/g
Kidney [22]
  Drug uptake: 48 % ID/g
[23]
  Ratio: 13
[24]
  Ratio: 21
[25]
  Ratio: 35
Pancreas
  Drug uptake: 0.8 % ID/g

— ChEMBL document CHEMBL1151761, “Radiohalogenated prostate-specific membrane antigen (PSMA)-based ureas as imaging agents for prostate cancer” (J Med Chem, 2008)
